Measured values reported in ChEMBL document CHEMBL1156012, “Structure-activity relationship and improved hydrolytic stability of pyrazole derivatives that are allosteric inhibitors of West Nile Virus NS2B-NS3 proteinase” (Bioorg Med Chem Lett, 2009).

Assays:
[1] = Aqueous stability assessed as half life at pH 8.0 buffer; format: physicochemical
Summary of the method: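 Compound held in pH 8 buffer; remaining amount followed over time by LC/MS to give half-life.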

[2] = target: Genome polyprotein (West Nile virus, UniProt P06935); assay: Inhibition of WNV NS2B-NS3 protease by fluorescence assay
Chain of Genome polyprotein (P06935 1371-1501 limits assumed): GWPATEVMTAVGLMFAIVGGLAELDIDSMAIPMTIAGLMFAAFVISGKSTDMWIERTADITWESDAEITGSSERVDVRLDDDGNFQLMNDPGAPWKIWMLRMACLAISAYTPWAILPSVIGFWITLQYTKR
Chain of Genome polyprotein (P06935 1502-2120 limits assumed): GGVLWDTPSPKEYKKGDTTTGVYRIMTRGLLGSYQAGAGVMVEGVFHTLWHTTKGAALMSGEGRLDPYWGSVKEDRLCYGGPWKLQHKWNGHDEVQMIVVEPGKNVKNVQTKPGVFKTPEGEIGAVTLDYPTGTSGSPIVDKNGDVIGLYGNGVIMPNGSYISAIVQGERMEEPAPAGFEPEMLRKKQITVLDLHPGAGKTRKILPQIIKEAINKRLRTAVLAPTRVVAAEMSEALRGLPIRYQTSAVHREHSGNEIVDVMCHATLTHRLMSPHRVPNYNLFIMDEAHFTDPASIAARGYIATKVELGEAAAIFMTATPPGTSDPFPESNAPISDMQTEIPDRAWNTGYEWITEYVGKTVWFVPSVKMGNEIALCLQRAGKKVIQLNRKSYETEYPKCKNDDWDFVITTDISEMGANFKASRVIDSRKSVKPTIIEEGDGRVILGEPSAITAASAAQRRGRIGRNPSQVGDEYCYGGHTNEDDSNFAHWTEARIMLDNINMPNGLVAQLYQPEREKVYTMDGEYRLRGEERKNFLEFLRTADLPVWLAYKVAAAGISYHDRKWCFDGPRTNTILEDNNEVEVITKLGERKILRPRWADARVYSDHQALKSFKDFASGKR
Summary of the method: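 Recombinant WNV NS2B-NS3 proteinase (10 nM, active-site titrated against aprotinin) preincubated 60 min at 18 °C with increasing inhibitor concentrations in 10 mM Tris-HCl pH 8.0, 20% glycerol, 0.005% Brij 35. Pyr-RTKR-AMC substrate at 25 μM; initial velocities read continuously at ex 360/em 465 nm. Triplicates; IC50 derived.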

| Compound | t1/2 [1] [h] | IC50 [2] [µM] |
| --- | --- | --- |
| COc1ccc(S(=O)(=O)n2nc(OC(=O)c3ccc(F)cc3F)cc2N)cc1 | 7.5 | 1.96 |
| COc1ccc(S(=O)(=O)n2nc(OC(=O)c3c(F)c(F)c(C)c(F)c3F)cc2N)cc1 | – | 10.7 |
| COc1ccc(S(=O)(=O)n2nc(OC(=O)c3sccc3Cl)cc2N)cc1 | – | 1.22 |
| COc1ccc(Cn2nc(C)cc2CC(=O)c2c(F)cccc2F)cc1 | – | 23.9 |
| COc1ccc(Cn2nc(C)cc2CC(=O)c2ccccc2F)cc1 | – | 38.8 |
| COc1ccc(Cn2nc(C)cc2CC(O)c2ccccc2)cc1 (stereo not given) | – | > 100 |
| COc1ccc(S(=O)(=O)n2nc(OC(=O)c3sccc3C)cc2N)cc1 | – | 5 |
| Cc1cc(OC(=O)c2c(F)ccc(C)c2F)n(Cc2ccccc2)n1 | – | 9.43 |
| Cc1cc(OC(=O)c2c(F)cccc2F)n(Cc2ccccc2)n1 | – | 8.04 |
| COc1ccc(S(=O)(=O)n2nc(OC(=O)c3cc(F)ccc3F)cc2N)cc1 | – | 4.9 |
| COc1ccc(S(=O)(=O)n2nc(OC(=O)c3cccc(C(F)(F)F)c3F)cc2N)cc1 | – | 45.5 |
| Cc1cc(NC(=O)c2ccccc2)n(-c2ccccc2)n1 | > 96 | 16 |
| COc1ccc(S(=O)(=O)n2nc(OC(=O)c3ccccc3C)cc2N)cc1 | – | 3.55 |
| COc1ccc(S(=O)(=O)n2nc(OC(=O)c3ccccc3[N+](=O)[O-])cc2N)cc1 | – | > 100 |
| COc1ccc(Cn2nc(C)cc2OC(=O)c2c(F)ccc(C)c2F)cc1 | – | 9.26 |
| COc1ccc(S(=O)(=O)n2nc(OC(=O)c3c(F)ccc(F)c3F)cc2N)cc1 | 1.5 | 0.97 |
| COc1ccc(S(=O)(=O)n2nc(OC(=O)c3ccc(F)c(F)c3F)cc2N)cc1 | – | 11.9 |
| COc1ccc(Cn2nc(C)cc2/C=C/c2c(F)cccc2F)cc1 | 13 | 13.8 |
| COc1ccc(Cn2nc(C)cc2OC(=O)c2ccccc2)cc1 | 15 | 4.03 |
| COc1ccc(Cn2nc(C)cc2CC(O)c2c(F)cccc2F)cc1 (stereo not given) | – | > 100 |
| COc1ccc(S(=O)(=O)n2nc(OC(=O)c3c(F)cccc3F)cc2N)cc1 | 1.5 | 0.31 |
| COc1ccc(S(=O)(=O)n2nc(OC(=O)c3c(F)cc(F)cc3F)cc2N)cc1 | 4.25 | 1.83 |
| COc1ccc(Cn2nc(C)cc2CC(=O)c2ccccc2)cc1 | – | > 100 |
| COc1ccc(Cn2nc(C)cc2OC(=O)c2c(F)cccc2F)cc1 | 1.5 | 8.71 |
| COc1ccc(S(=O)(=O)n2nc(OC(=O)c3c(Cl)cccc3Cl)cc2N)cc1 | 5 | > 100 |
| COc1ccc(S(=O)(=O)n2nc(OC(=O)c3cc(F)c(F)cc3F)cc2N)cc1 | – | 26.2 |
| COc1ccc(S(=O)(=O)n2nc(OC(=O)c3ccccc3OC)cc2N)cc1 | – | > 100 |
| COc1ccc(S(=O)(=O)n2nc(C)cc2NC(=O)c2ccccc2)cc1 | 1.25 | 9.2 |
| COc1ccc(S(=O)(=O)n2nc(OC(=O)c3c(F)ccc(C)c3F)cc2N)cc1 | 2.5 | 4.28 |
